In brackets after ≈: the same amount, converted by molar mass. Activity calls are given as the source filed them. No cut-off for these calls is given here.
What was measured:
Leishmania amazonensis [1] = assay: Antileishmanial activity against GFP expressing Leishmania amazonensis WHOM/BR/75/Josefa promastigote forms after 72 hrs by fluorescence assay; format: functional, organism-based
Procedure, shortened: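 GFP-transfected L. amazonensis WHOM/BR/75/Josefa promastigotes grown at 26 °C in M199 with penicillin, streptomycin, 10% heat-inactivated fetal calf serum and 2% human urine, kept under geneticin selection. Compounds dissolved in DMSO (final ≤1%), medium with 5% HIFCS, 72 h at 27 °C. Fluorescence read at 435/538 nm; triplicates, percent inhibition versus medium-only control.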

Leishmania amazonensis [2] = assay: Antileishmanial activity against Leishmania amazonensis WHOM/BR/75/Josefa amastigote forms infected in BALB/c mouse peritoneal macrophages after 72 hrs by hematological staining-based microscopic analysis; format: functional, organism-based
Procedure, shortened: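 Peritoneal macrophages from BALB/c mice collected in ice-cold DMEM, plated at 2 × 10⁶/mL in chamber slides, 1 h at 37 °C and 4% CO₂, non-adherent cells washed off. Infected with stationary-phase promastigotes at 5:1 parasite/macrophage, free parasites washed off after 4 h. Treated, then stained with a hematological dye and amastigotes counted by optical microscopy; triplicate means.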

[3] = (§1) Cytotoxicity against BALB/c mouse peritoneal macrophages assessed as increase in LDH release; format: cell-based, Peritoneal macrophage; conditions: BALB/c, peritoneal macrophages, read-out: LD50 (the source's name)
Procedure, shortened: (§2)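 LDH released into the medium from macrophages was read at 340 nm. Cells in 2% Triton X-100 gave maximum release and cells in medium gave minimum release. Release was expressed as percent of the positive control, and the 50% value was obtained by linear regression.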

[4] = Selectivity index, ratio of LD50 for BALB/c mouse peritoneal macrophages to IC50 for antileishmanial activity against Leishmania amazonensis WHOM/BR/75/Josefa amastigote forms; format: toxicity; conditions: for selectivity ratio: BALB/c, peritoneal macrophages, read-out: Selectivity Index
Peritoneal macrophage [5] = assay: Induction of nitric oxide production in BALB/c mouse peritoneal macrophages; format: functional, cell-based
Peritoneal macrophage [6] = assay: Cytotoxicity against BALB/c mouse peritoneal macrophages at 1 to 100 umol/L after 48 hrs by optical microscopy; format: cell-based
Leishmania amazonensis [7] = assay: Antileishmanial activity against Leishmania amazonensis WHOM/BR/75/Josefa amastigote forms infected in BALB/c mouse peritoneal macrophages after 48 hrs by optical microscopy; format: functional, organism-based
Procedure, shortened: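 BALB/c mouse peritoneal macrophages collected in ice-cold DMEM, plated at 2 × 10⁶/mL, and held 1 h at 37 °C with 4% CO₂. Non-adherent cells were washed off with PBS. Stationary-phase promastigotes were added at a 5:1 parasite:macrophage ratio at 35 °C with 5% CO₂, and free parasites were washed off after 4 h. After 48 h of treatment, slides were stained with a hematological dye and parasites were counted by optical microscopy.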

Leishmania amazonensis [8] = assay: Antileishmanial activity against Leishmania amazonensis MHOM/BR/75/Josefa promastigote forms by trypan blue assay; format: functional, organism-based
Peritoneal macrophage [9] = assay: as §1; format: cell-based; conditions: peritoneal macrophage; procedure, shortened: as §2
[10] = Leishmania amazonensis, WHOM/BR/75/Josefa, 72 h, read-out: IC50

Row | Compound | IC50 (Leishmania amazonensis [1]) [µM] | other results
1 | C=CCc1ccc(OCc2cn(Cc3ccc(OC(F)(F)F)cc3)nn2)c(OC)c1 | 322 | 
2 | C=CCc1ccc(OCc2cn(Cc3ccc(OC)cc3)nn2)c(OC)c1 | 425 | 
3 | C=CCc1ccc(OCc2cn(Cc3ccccc3)nn2)c(OC)c1 | 30.2 | 
4 | C=CCc1ccc(OCCCc2cn(Cc3ccc(C)cc3)nn2)c(OC)c1 | 7.4 | IC50 (Leishmania amazonensis [2]; [10]): 1.6 µM; CC50 [3]: 212 µM; selectivity ratio [4]: 132; Activity (Peritoneal macrophage [5]): inactive; Activity (Peritoneal macrophage [6]): Non-Toxic; Activity (Leishmania amazonensis [7]): Active
5 | C=CCc1ccc(OCCCc2cn(Cc3cccc(Br)c3)nn2)c(OC)c1 | 980 | 
6 | C=CCc1ccc(OCc2cn(Cc3cccc(Br)c3)nn2)c(OC)c1 | 156 | 
7 | C=CCc1ccc(OCCCc2cn(Cc3ccccc3Br)nn2)c(OC)c1 | 913 | 
8 | C=CCc1ccc(OCc2cn(Cc3ccc(C)cc3)nn2)c(OC)c1 | 106 | 
9 | C=CCc1ccc(OCc2cn(Cc3ccc(C(F)(F)F)cc3)nn2)c(OC)c1 | 2010 | 
10 | C=CCc1ccc(OCc2cn(Cc3ccc(Br)cc3)nn2)c(OC)c1 | 993 | 
11 | C[C@@H]1[C@H](O)[C@@H](C)/C=C/C=C/C=C/C=C/C=C/C=C/C=C/[C@H](O[C@@H]2O[C@H](C)[C@@H](O)[C@H](N)[C@@H]2O)C[C@@H]2O[C@](O)(C[C@@H](O)C[C@@H](O)[C@H](O)CC[C@@H](O)C[C@@H](O)CC(=O)O[C@H]1C)C[C@H](O)[C@H]2C(=O)O [AMPHOTERICIN B] | 0.4 | 
12 | C=CCc1ccc(OCc2cn(Cc3ccccc3Br)nn2)c(OC)c1 | 160 | 
13 | N=C(N)c1ccc(OCCCCCOc2ccc(C(=N)N)cc2)cc1 [PENTAMIDINE] | 4.2 | IC50 (Leishmania amazonensis [2]; [10]): 1.8 µM; CC50 [3]: 8.5 µM; selectivity ratio [4]: 4.7
14 | C=CCc1ccc(OCc2cn(Cc3ccc(I)cc3)nn2)c(OC)c1 | 2010 | 
15 | C=CCc1ccc(OCc2cn(Cc3ccc([N+](=O)[O-])cc3)nn2)c(OC)c1 | 130 | 
16 | C=CCc1ccc(O)c(OC)c1 [EUGENOL] |  | IC50 (Leishmania amazonensis [8]): 80 µg/mL (≈ 487 µM)
17 | MEGLUMINE ANTIMONATE [listing 1 of 2 here] |  | IC50 (Leishmania amazonensis [2]): 45.5 µg/mL; LD50 (Peritoneal macrophage [9]): 75.5 µg/mL; Selectivity Index [4]: 1.6; Activity (Peritoneal macrophage [6]): Non-Toxic
18 | C=CCc1ccc(OCc2cn(Cc3ccc(F)cc3)nn2)c(OC)c1 | 59.4 | 
19 | MEGLUMINE ANTIMONATE [listing 2 of 2 here] |  | Activity (Leishmania amazonensis [7]): Active
20 | C=CCc1ccc(OCc2cn(Cc3ccc(F)c(F)c3)nn2)c(OC)c1 | 969 | 
21 | C=CCc1ccc(OCc2cn(Cc3cc(Cl)ccc3Cl)nn2)c(OC)c1 | 49.2 | 

More lines, main results first:

Row | IC50 (Leishmania amazonensis [1]) [µM] | Compound | other results
22 | 120 | C=CCc1ccc(OCCCc2cn(Cc3ccc(OC)cc3)nn2)c(OC)c1 | 
23 | 1780 | C=CCc1ccc(OCc2cn(Cc3ccc(Cl)cc3)nn2)c(OC)c1 | 
24 | 37.9 | C=CCc1ccc(OCCCc2cn(Cc3ccccc3)nn2)c(OC)c1 | 
25 | 287 | C=CCc1ccc(OCCCc2cn(Cc3ccc(Br)cc3)nn2)c(OC)c1 | 
26 | 817 | C=CCc1ccc(OCCCc2cn(Cc3ccc(Cl)cc3)nn2)c(OC)c1 | 
27 | 32.2 | C=CCc1ccc(OCCCc2cn(Cc3ccc(F)cc3)nn2)c(OC)c1 | 
28 | 279 | C=CCc1ccc(OCCCc2cn(Cc3ccc(I)cc3)nn2)c(OC)c1 | 
29 | 146 | C=CCc1ccc(OCCCc2cn(Cc3ccc(OC(F)(F)F)cc3)nn2)c(OC)c1 | 
30 | 173 | C=CCc1ccc(OCCCc2cn(Cc3ccc([N+](=O)[O-])cc3)nn2)c(OC)c1 | 
31 | 295 | C=CCc1ccc(OCCCc2cn(Cc3ccc(C(F)(F)F)cc3)nn2)c(OC)c1 | 
32 | 178 | C=CCc1ccc(OCCCc2cn(Cc3ccc(F)c(F)c3)nn2)c(OC)c1 | 

— ChEMBL document CHEMBL4145511, “Synthesis and leishmanicidal activity of eugenol derivatives bearing 1,2,3-triazole functionalities” (Eur J Med Chem, 2018)
